Reference: ChEMBL document CHEMBL5029150, “Controlling Intramolecular Interactions in the Design of Selective, High-Affinity Ligands for the CREBBP Bromodomain” (J Med Chem, 2021)
Activity calls are given as the source filed them. No cut-off for these calls is given here.

Key:
Conditions in all cases: dose microM <=1
[1] = biological target: T1, Bromodomain-containing protein 9 (Homo sapiens) (UniProt Q9H8M2); experiment: Binding affinity to human BRD9 assessed as dissociation constant up to 1 uM by BROMOscan assay
T1 sequence (whole entry): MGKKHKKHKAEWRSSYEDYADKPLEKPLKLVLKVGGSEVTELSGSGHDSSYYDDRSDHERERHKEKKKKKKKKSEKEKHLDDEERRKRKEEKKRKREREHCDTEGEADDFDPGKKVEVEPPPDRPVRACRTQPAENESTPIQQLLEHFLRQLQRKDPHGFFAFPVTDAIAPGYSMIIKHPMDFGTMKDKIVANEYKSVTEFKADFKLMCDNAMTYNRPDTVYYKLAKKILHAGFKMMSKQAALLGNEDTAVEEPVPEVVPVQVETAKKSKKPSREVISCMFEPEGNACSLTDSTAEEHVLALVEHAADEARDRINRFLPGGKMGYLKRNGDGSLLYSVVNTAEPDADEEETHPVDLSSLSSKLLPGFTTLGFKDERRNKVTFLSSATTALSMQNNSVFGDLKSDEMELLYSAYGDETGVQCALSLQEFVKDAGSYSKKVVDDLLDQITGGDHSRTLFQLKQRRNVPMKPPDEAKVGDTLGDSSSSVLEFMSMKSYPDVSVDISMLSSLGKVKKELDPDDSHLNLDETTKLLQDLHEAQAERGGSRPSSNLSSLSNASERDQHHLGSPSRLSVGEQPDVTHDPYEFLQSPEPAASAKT
How it was run: (§1)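 BROMOscan competition binding panel of 12 phylogenetically diverse bromodomains, including the CREBBP and EP300 bromodomains.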

[2] = biological target: T2, Transcription intermediary factor 1-alpha (Homo sapiens) (UniProt O15164); experiment: Binding affinity to human TRIM24 assessed as dissociation constant up to 1 uM by BROMOscan assay; how it was run: as §1
T2 sequence (whole entry): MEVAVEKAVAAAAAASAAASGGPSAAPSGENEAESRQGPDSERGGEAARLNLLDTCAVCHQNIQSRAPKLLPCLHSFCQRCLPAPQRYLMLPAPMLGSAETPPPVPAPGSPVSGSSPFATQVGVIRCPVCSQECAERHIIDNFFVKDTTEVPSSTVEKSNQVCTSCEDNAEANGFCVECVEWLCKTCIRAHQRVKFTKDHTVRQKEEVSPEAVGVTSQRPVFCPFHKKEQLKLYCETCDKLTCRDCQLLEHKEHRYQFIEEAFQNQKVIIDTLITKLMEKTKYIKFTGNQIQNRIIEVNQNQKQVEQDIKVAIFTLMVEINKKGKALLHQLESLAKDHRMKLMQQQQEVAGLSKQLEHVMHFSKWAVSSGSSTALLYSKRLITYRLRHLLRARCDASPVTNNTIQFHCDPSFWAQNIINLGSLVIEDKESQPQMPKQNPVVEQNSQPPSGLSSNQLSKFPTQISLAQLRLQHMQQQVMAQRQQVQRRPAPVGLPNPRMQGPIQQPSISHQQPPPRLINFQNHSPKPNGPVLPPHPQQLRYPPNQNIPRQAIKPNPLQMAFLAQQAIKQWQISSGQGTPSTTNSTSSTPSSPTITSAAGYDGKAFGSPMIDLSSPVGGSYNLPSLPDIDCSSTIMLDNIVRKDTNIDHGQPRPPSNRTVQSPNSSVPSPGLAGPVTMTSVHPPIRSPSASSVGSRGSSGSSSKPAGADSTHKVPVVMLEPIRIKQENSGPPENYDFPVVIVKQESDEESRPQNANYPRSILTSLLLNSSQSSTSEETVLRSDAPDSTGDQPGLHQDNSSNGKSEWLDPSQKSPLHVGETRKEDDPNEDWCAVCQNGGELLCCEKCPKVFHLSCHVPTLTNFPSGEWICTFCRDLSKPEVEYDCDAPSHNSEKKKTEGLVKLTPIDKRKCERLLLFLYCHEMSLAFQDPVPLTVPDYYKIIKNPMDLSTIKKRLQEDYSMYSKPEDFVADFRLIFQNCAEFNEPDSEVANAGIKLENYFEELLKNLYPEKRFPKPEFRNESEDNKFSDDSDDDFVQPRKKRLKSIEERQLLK

[3] = biological target: T3, Peregrin (Homo sapiens) (UniProt P55201); experiment: Binding affinity to human BRPF1 assessed as dissociation constant up to 1 uM by BROMOscan assay; how it was run: as §1
T3 sequence (whole entry): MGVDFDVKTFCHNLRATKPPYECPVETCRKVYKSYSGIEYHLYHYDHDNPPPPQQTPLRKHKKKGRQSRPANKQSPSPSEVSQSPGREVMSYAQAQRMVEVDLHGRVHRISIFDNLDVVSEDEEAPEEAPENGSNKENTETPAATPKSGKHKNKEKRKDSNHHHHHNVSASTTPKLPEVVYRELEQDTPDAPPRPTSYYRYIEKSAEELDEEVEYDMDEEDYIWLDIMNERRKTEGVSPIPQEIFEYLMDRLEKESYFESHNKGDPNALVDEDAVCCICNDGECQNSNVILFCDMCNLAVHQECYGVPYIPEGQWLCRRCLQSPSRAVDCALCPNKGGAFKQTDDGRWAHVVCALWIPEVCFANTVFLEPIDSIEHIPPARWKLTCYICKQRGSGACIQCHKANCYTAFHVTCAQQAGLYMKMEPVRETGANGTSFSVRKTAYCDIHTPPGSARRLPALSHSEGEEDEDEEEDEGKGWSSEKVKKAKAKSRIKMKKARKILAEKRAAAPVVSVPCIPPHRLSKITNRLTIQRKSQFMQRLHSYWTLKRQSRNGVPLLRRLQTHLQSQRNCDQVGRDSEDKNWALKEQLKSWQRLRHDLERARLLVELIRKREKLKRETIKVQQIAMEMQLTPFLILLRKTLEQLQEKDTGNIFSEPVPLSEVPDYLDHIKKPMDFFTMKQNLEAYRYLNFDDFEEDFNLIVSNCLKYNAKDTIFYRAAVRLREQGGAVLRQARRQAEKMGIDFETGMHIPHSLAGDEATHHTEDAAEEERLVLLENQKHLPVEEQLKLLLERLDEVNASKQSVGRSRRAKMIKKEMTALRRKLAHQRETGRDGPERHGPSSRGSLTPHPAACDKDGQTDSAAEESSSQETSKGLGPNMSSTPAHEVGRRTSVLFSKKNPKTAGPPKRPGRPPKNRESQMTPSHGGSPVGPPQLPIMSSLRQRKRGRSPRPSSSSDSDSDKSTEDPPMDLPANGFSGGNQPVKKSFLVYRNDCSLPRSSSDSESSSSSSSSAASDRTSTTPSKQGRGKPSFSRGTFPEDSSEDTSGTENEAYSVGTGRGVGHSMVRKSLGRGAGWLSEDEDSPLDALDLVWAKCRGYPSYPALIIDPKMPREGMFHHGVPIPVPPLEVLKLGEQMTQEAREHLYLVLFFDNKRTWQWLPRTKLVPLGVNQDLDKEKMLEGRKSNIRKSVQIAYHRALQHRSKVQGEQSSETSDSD

[4] = biological target: Bromodomain-containing protein 2 (Homo sapiens) (UniProt P25440); experiment: Binding affinity to human BRD2 bromodomain 1 assessed as dissociation constant up to 1 uM by BROMOscan assay; how it was run: as §1
Sequence of Bromodomain-containing protein 2 (Homo sapiens) (P25440 whole entry, looked up): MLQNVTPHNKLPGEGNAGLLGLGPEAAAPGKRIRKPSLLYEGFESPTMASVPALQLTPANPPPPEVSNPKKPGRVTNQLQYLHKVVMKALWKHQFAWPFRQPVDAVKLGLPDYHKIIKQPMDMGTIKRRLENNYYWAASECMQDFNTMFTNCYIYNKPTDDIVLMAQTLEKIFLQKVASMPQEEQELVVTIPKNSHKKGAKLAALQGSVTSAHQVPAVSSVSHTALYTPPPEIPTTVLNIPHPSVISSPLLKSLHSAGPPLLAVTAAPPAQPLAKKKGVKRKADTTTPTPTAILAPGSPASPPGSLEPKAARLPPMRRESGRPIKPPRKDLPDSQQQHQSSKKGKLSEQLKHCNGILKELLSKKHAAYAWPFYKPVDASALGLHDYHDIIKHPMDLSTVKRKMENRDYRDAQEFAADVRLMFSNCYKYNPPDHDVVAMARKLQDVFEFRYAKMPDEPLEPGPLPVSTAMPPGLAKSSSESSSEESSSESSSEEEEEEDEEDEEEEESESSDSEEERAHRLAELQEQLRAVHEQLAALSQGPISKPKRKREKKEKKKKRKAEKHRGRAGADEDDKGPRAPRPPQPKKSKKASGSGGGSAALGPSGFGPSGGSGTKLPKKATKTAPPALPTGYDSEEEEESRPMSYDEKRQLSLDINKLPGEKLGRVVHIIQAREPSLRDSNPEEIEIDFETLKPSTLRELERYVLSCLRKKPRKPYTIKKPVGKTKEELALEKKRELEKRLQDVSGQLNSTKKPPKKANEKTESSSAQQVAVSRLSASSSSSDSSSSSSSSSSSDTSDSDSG

Activity [1] | Activity [2] | Activity [3] | Activity [4] | Structure (SMILES)
inactive | inactive | inactive | inactive | COc1ccc2c(c1)N(CCC/C=C/c1cccc3c1N[C@H](C)CC(=O)N3)CCC2
inactive | inactive | inactive | inactive | COc1ccc2c(c1)N(CCC/C=C/c1cccc3c1N[C@@H](C)CC(=O)N3)CCC2
